Results on two compounds are retold here after article PMC3401020 (Bioorganic & medicinal chemistry, 2011).

Series [1] concerns the target T1, COX-1 (Ovis aries, UniProt P05979).
T1 sequence (P05979 25-600): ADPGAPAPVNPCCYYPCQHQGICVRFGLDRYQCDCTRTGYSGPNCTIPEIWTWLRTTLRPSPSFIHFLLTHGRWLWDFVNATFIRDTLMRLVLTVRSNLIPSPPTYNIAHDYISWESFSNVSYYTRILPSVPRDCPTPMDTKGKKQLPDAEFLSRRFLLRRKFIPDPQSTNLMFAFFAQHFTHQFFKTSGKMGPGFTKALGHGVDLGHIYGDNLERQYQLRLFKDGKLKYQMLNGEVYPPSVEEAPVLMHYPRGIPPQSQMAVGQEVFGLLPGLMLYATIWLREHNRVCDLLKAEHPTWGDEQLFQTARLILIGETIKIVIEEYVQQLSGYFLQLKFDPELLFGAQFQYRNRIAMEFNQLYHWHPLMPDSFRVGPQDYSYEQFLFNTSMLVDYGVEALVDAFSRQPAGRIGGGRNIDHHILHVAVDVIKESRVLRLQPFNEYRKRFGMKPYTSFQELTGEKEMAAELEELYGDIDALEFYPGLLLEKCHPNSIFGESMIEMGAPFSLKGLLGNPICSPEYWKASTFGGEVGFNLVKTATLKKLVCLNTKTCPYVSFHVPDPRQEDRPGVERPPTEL
In words: COX-1 inhibition, conversion of [14C]-arachidonic acid to [14C]-prostaglandins. Format: biochemical, ovine. Conditions: 25 μM concentration. The method in brief:
(§1)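 Carbaborane esters of indomethacin screened at 25 μM against ovine COX-1 and murine COX-2, measuring conversion of [14C]-arachidonic acid to [14C]-prostaglandins. Reactions were stopped, then substrate consumption was read by thin-layer chromatography.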

For the next series, the target named is T2, COX-2 (Mus musculus, UniProt Q05769).
T2 sequence (Q05769 18-604): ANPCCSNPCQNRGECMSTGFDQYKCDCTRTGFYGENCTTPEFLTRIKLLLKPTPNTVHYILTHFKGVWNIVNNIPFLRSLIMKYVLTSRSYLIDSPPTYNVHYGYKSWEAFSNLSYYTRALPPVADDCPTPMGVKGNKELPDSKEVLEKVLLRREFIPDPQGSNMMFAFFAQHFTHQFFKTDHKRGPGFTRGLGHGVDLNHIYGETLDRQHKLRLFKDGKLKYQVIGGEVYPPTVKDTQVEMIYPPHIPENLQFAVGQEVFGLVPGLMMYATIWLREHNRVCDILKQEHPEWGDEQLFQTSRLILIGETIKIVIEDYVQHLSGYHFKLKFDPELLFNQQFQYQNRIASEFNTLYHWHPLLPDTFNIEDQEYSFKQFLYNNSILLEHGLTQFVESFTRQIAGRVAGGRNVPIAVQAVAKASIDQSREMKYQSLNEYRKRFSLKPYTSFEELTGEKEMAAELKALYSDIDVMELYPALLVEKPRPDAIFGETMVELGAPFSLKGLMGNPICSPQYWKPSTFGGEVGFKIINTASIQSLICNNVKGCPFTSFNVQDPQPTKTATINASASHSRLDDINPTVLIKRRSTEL
In words: COX-2 inhibition, conversion of [14C]-arachidonic acid to [14C]-prostaglandins. It counts as biochemical, murine. As to conditions: 25 μM concentration. An outline of the steps:
as §1

Series [2] is described as follows: NMR stability measurements in wet methanol. Conditions: assay timescale. It counts as physicochemical.
In series [3] the target is T1, COX-1. Conditions: already reported; cited from earlier work.

As to “2-{1-[(4-Chlorophenyl)carbonyl]-5-methoxy-2-methyl-1H-indol-3-yl}acetic acid 1-(1,2-dicarba-closo-dodecaboranyl) ester [5o]”, the “COX-1 inhibition in screen” value at COX-1 [1] is “by far the best COX-inhibition”. On COX-2, the “COX-2 inhibition in screen” value is listed as “by far the best COX-inhibition”. Also, in series [2], the “stability in wet methanol (NMR)” value is on record as “stable”.
As for `COc1ccc2c(c1)c(CC(=O)Oc1ccccc1)c(C)n2C(=O)c1ccc(Cl)cc1` [compound 10], the “IC50 COX-1” value at COX-1 [3] is “inactive”.
